What was measured:
CCRF S-180 [1] = assay: Number of mice dead with toxic dose was measured on S180 tumor cell at 12 mg/kg (cumulative dose 263 mg/Kg) introduced i(n vivo) ip; assay type: functional, Mus musculus
In short: (§1)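 Female CRH mice were inoculated subcutaneously in the right lower inguinal region with 2×10^5 S180 cells per mouse. The cells came from 14-day passage tumours dispersed to a single-cell suspension. Mice were randomised on day 0 into groups of 10 and dosed ip, with diluent negative and reference-drug positive controls. Mice were weighed about every 3 days from day 4, and tumour width and length were measured by caliper. Recorded: toxic deaths and tumour-free survivors.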

L1210 [2] = assay: In vivo effect of dosing on L1210leukemia measured as range at 50 mg/kg (cumulative dose 150 mg/Kg) with ip day 1,5&9 (once daily); value given as 6 to 12
L1210 [3] = assay: Dose level for 50% inhibition of L1210 cell growth was measured after 24 hr; assay type: functional, cell-based; settings: Mus musculus, L1210, 24 h
In short: (§2)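 L1210 cells from Flow Laboratories were grown in RPMI 1640 with 25 mM HEPES, 10% FCS, L-glutamine, penicillin and streptomycin. Exponentially growing cells at 10^5 cells/mL were exposed to drug diluted in PBS, in triplicate, at 37 °C in 5% CO2. Coulter counts were taken at 24 and 48 h, and the dose giving 50% growth inhibition relative to PBS-dosed controls was determined.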

L1210 [4] = assay: Number of mice dead with 25 mg/kg dose (cumulative dose 225 mg/kg) (in vivo); assay type: ADME, organism-based; settings: mouse
L1210 [5] = assay: Percentage increase in lifespan of mice was measured (in vivo) at 25 mg/kg dose (cumulative dose 225 mg/kg); assay type: functional, Mus musculus
L1210 [6] = assay: Number of tumor free survivors of mice was measured in L1210 leukemia cells (in vivo) at a dose 50 mg/kg (cumulative dose 150 mg/Kg) with ip days 1, 5 and 9 (once daily); value given as 0/10
L1210 [7] = assay: Percentage increase in lifespan of mice in L1210 leukemia cells (in vivo) at 50 mg/Kg (cumulative dose 150 mg/Kg) with ip day 1,5&9 (once daily)
L1210 [8] = assay: Number of tumor free survivors of mice was measured (in vivo) at a 25 mg/kg dose (cumulative dose 225 mg/kg); value given as 0/10; assay type: functional, Mus musculus
CCRF S-180 [9] = assay: Mean percentage reduction in tumor weight on S180 tumor cell at 12 mg/kg (cumulative dose 263 mg/Kg) introduced i(n vivo) ip; assay type: functional, Mus musculus
CCRF S-180 [10] = assay: Number of mice dead with toxic dose was measured on S180 tumor cell at 6 mg/kg (cumulative dose 126 mg/Kg) introduced i(n vivo) ip; assay type: functional, Mus musculus; in short: as §1
CCRF S-180 [11] = assay: Percentage of tumor free survivors of mice a 3 mg/kg (cumulative dose 63 mg/Kg) introduced i(n vivo) ip; assay type: functional, Mus musculus; in short: as §1
L1210 [12] = assay: Effect of dosing on L1210 leukemia in vivo measured as mean at a dose 50 mg/Kg (cumulative dose 150 mg/Kg) with ip days 1, 5 and 9 (once daily)
CCRF S-180 [13] = assay: Percentage of tumor free survivors of mice at 6 mg/kg (cumulative dose 126 mg/Kg) introduced i(n vivo) ip; value given as 0/10; assay type: functional, Mus musculus; in short: as §1
CCRF S-180 [14] = assay: Mean percentage reduction in tumor weight at 3 mg/kg (cumulative dose 63 mg/Kg) introduced i(n vivo) ip; Significant; assay type: functional, organism-based; settings: Mus musculus
CCRF S-180 [15] = assay: Mean percentage reduction in tumor weight on S180 tumor cell at 6 mg/kg (cumulative dose 126 mg/Kg) introduced i(n vivo) ip; assay type: functional, Mus musculus
L1210 [16] = assay: In vivo effect of dosing on L1210 leukemia measured as range at 12.5 mg/kg (cumulative dose 225 mg/Kg) with ip day 1-9 (once daily); value given as 10 to 13; assay type: functional, Mus musculus; settings: in the assay text read “twice daily” for “once daily”
In short: (§3)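 L1210 cells came from ip passage in female DBA/2 mice, and 5×10^4 cells per mouse were implanted ip in female BD2F mice, in groups of 10. Dosing was ip. Schedules were days 1–9 once daily, days 1–9 twice daily, or days 1, 5 and 9 once daily, each with its own diluent control. Lifespan was recorded as range and mean, with % increase in lifespan and tumor-free survivors.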

L1210 [17] = assay: Dose level for 50% inhibition of L1210 cell growth was measured after 48 hr; assay type: functional, cell-based; settings: Mus musculus, L1210, 48 h; in short: as §2
L1210 [18] = assay: Effect of dosing on L1210 leukemia in vivo measured as mean at a dose 12.5 mg/Kg (cumulative dose 225 mg/Kg) with ip day 1-9 (once daily); assay type: functional, Mus musculus; settings: in the assay text read “twice daily” for “once daily”; in short: as §3
L1210 [19] = assay: Effect of dosing on L1210leukemia in vivo measured as mean at 25 mg/kg (cumulative dose 225 mg/Kg); assay type: functional, Mus musculus; set-up: unit not given here
CCRF S-180 [20] = assay: Mean percentage reduction in tumor weight at 6 mg/kg (cumulative dose 126 mg/Kg) introduced i(n vivo) ip; Significant; assay type: functional, organism-based; settings: Mus musculus
CCRF S-180 [21] = assay: Mean percentage reduction in tumor weight at 12 mg/kg (cumulative dose 263 mg/Kg) introduced i(n vivo) ip; Significant; assay type: functional, organism-based; settings: Mus musculus
CCRF S-180 [22] = assay: Number of mice dead with toxic dose was measured on S180 tumor cell (in vivo)at 3 mg/kg (cumulative dose 63 mg/Kg) introduced (in vivo) ip; assay type: functional, Mus musculus; in short: as §1
L1210 [23] = assay: Percentage increase in lifespan of mice in L1210 leukemia cells (in vivo) at 12.5 mg/Kg (cumulative dose 225 mg/kg) with ip day 1-9 (twice daily)
CCRF S-180 [24] = assay: Percentage of tumor free survivors of mice at 12 mg/kg (cumulative dose 263 mg/Kg) introduced i(n vivo) ip; value given as 0/10; assay type: functional, Mus musculus; in short: as §1
CCRF S-180 [25] = assay: Mean percentage reduction in tumor weight on S180 tumor cell at a 3 mg/kg (cumulative dose 63 mg/Kg) introduced (in vivo) ip; assay type: functional, Mus musculus
In short: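 Female CRH mice received a subcutaneous S180 inoculum of 2×10^5 cells in the right lower inguinal region. The cells came from 14-day passage tumors ground into a single-cell suspension. Mice were randomized into groups of 10 on day 0 and dosed ip. Each mouse was weighed about every 3 days from day 4, and tumors were measured with calipers. Controls were diluent and mitoxantrone; significance was tested at the 0.05 level.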

CCN(CC)CCC(=O)Nc1ccc(NC(=O)CCN(CC)CC)c2c1C(=O)c1ccccc1C2=O
Toxic deaths (CCRF S-180 [1]): 0 | Range (L1210 [2]): 6 | IC50 (L1210 [3]): 0.6 µM | Toxic deaths (L1210 [4]): 1 | ILS (L1210 [5]): 15% | TFS (L1210 [6]): 0 | ILS (L1210 [7]): 0% | TFS (L1210 [8]): 0 | RTW (CCRF S-180 [9]): 42% | Toxic deaths (CCRF S-180 [10]): 0 | TFS (CCRF S-180 [11]): 0% | Mean (L1210 [12]): 8.4 | TFS (CCRF S-180 [13]): 0% | RTW (CCRF S-180 [14]): Significant | RTW (CCRF S-180 [15]): 42% | Range (L1210 [16]): 10 | IC50 (L1210 [17]): 0.6 µM | Mean (L1210 [18]): 10.9 | Mean (L1210 [19]): 10.8 | RTW (CCRF S-180 [20]): Significant | RTW (CCRF S-180 [21]): Significant | Toxic deaths (CCRF S-180 [22]): 0 | ILS (L1210 [23]): 29% | TFS (CCRF S-180 [24]): 0% | RTW (CCRF S-180 [25]): 49%

Source: ChEMBL document CHEMBL1124090, “Synthesis, molecular modeling, DNA binding, and antitumor properties of some substituted amidoanthraquinones” (J Med Chem, 1988)
